The list is not random: actives were taken first. Their share in the collection is about 3.9%.
CHO parental Ca = ATP-evoked calcium signal inhibitors, parental CHO, primary screen, counter-screen for OX1R antagonist project, cell-based, fluorescence, Fluo-8 calcium dye | parental CHO-K1, ATP-induced calcium, Fluo-8 fluorescence | inhibition, % at 5.6 µM | 330,000 compounds, 0.63% hits;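 active = inhibition above that plate's mean sample inhibition plus 3 SD, cut at about 26% in these data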
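material = parental CHO cells | also added = ATP as calcium-mobilizing challenge | dosing = single point at 5.6 µM | detection = intracellular calcium via Fluo-8 no-wash fluorescent dye | read-out = % inhibition | benchmarks = low control ATP plus DMSO, high control DMSO only | repeats = one well per compound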
OX1R antag-1 = antagonists of human orexin 1 receptor (OX1R). OX1R-expressing cells, FRET antagonist read-out. inhibition, % at 6.6 µM. 330,000 compounds, 1.8% hits; in the data active = inhibition mostly above about 38%, no sharp cut-off; inactive = mostly below about 40%
TAAR1 ag = human TAAR1 agonists, primary screen, Fluo-8 calcium fluorescence, CHO RD-HGA16 cells. activation, % at 3 µM. vehicle wells 0%, saturating PEA agonist 100%. 360,000 compounds, 0.99% hits. AID 624467, 2012;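 active = activation above the mean activation of all test compounds in the run plus 3 SD, cut at about 38% in these data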
Target sequence (Q96RJ0 whole entry, looked up): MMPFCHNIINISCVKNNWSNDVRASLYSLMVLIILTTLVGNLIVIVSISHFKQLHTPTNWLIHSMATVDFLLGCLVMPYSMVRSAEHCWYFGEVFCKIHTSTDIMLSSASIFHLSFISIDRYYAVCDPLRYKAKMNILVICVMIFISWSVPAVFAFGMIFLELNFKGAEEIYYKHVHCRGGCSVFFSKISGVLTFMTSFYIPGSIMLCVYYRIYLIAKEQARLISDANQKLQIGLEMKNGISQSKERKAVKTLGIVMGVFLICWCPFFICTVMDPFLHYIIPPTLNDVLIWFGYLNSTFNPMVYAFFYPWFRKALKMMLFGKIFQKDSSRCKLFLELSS
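test system = CHO RD-HGA16 cells carrying human TAAR1 plus Gα16 | schedule = 17-24 h seeding, 75 min 37 °C dye, 30 min RT | compound dosing = 3 µM single concentration | control set = DMSO and PEA EC100 | replicates = n 1 | signal = Fluo-8 fluorescence, 5 s baseline then 140 s kinetic read | measure = percent activation vs PEA EC100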
TAAR1 antag = human TAAR1 antagonists, primary screen, Fluo-8 calcium fluorescence, CHO RD-HGA16 cells; Trace amine-associated receptor 1 (Homo sapiens), Q96RJ0; antagonist; inhibition, % at 3 µM; 360,000 compounds, 1.5% hits; AID 624466, 2012;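 active = inhibition above a per-plate cutoff, the mean inhibition of test compounds on that plate plus 3 SD, cut at about 49% in these data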
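System: RD-HGA16 CHO cells with stable hTAAR1 and Gα16 | Probe or stimulus: EC80 β-phenethylamine stimulus | Dosing: 3 µM, single point | Times: Dye loading 75 min at 37 °C, then 30 min room temperature | Measured by: Fluo-8 calcium-sensitive fluorescence | Read-out basis: % inhibition of agonist calcium response | Replicates: n of 1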
OX1R antag-2 = OX1R (HCRTR1) antagonists, primary screen, fluorescence, CHO/OX1R cells, Fluo-8 calcium, orexin A; Fluo-8 calcium fluorescence; inhibition, % at 5 µM; 330,000 compounds, 0.43% hits;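 active = inhibition above its plate's threshold, mean inhibition of all tested compounds on the plate plus 3 SD, cut at about 37% in these data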
TAAR1 nonsel count = nonselective antagonists in TAAR1 counter-screen cells, counter-screen for hTAAR1 antagonist project, cell-based, fluorescence, calcium; shares compounds with TAAR1 antag; counterscreen cell line, antagonist mode; inhibition, % at 3 µM; 2,400 compounds, 77% hits; in the data active = inhibition above about 22%;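 note: CHO-Ga16 host cells stimulated with ATP at an EC80 level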
TAAR1 ant conf = human TAAR1 antagonists, retest of hits, confirmation, cell-based, fluorescence; shares compounds with TAAR1 antag; TAAR1-expressing cells, fluorescence antagonist read-out; inhibition, % at 3 µM; 2,400 compounds, 40% hits; AID 651785, 2012; in the data active = inhibition above about 49%;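 note: CHO-Ga16 host cells challenged with agonist PEA near its EC80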
Ga16 nonsel ag = calcium activation in Ga16-expressing cells, counter-screen for TAAR1 antagonist project, cell-based, fluorescence; shares compounds with TAAR1 antag; agonist counterscreen; activation, % at 3 µM; 2,400 compounds, 18% hits; AID 651953, 2012; in the data active = activation above about 12%
TAAR1 ag count = TAAR1 activation by candidate antagonists – cell-based, fluorescence, counter-screen for TAAR1 antagonist project; 2,400 compounds, 2% hits; AID 651955, 2012; activation, % at 3 µM; hTAAR1 cell line, agonist mode; shares compounds with TAAR1 antag; in the data active = activation above about 37%;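 note: CHO cells stably expressing TAAR1 with calcium dye readout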
Each line names hits and unclear results; the compound was inactive in the other large screens (follow-up assays come after a bar, where shown).

Cc1ccc(CN2C(=O)C(=O)c3cc(C)ccc32)cc1	none
COc1cccc(NC(=O)c2cc(-c3ccc(C)o3)nc3ccccc23)c1	TAAR1 antag 55 | TAAR1 nonsel count 25 | TAAR1 ant conf inactive | Ga16 nonsel ag inactive | TAAR1 ag count inactive
COc1ccc(-c2cc(C(=O)Nc3ccc(O)cc3)c3ccccc3n2)cc1OC	TAAR1 antag 62 | TAAR1 nonsel count 33 | TAAR1 ant conf inactive | Ga16 nonsel ag inactive | TAAR1 ag count inactive
C[C@H](NC(=O)c1nc[nH]c1C(=O)NCc1ccc(CNC(=O)OC(C)(C)C)cc1)c1ccccc1	TAAR1 antag 68.0 | TAAR1 nonsel count 38.2 | TAAR1 ant conf inactive | Ga16 nonsel ag inactive | TAAR1 ag count inactive
COC(=O)CNC(c1ccccc1)c1cc(C)ccc1NC(=O)c1cccc(Cl)c1 (stereo unspecified)	TAAR1 antag 66.7 | TAAR1 nonsel count 22.8 | TAAR1 ant conf inactive | Ga16 nonsel ag inactive | TAAR1 ag count inactive
O=C(Nc1ccc(N2CCN(C(=O)c3ccccc3)CC2)cc1)c1cc2ccccc2o1	TAAR1 antag 77 | TAAR1 nonsel count 44 | TAAR1 ant conf 62 | Ga16 nonsel ag inactive | TAAR1 ag count inactive
CC(=O)c1sc(Nc2cccc3ccccc23)nc1C	none
c1ccc(COc2cccc(-c3cc4nc(NCCc5ccncc5)ccn4n3)c2)cc1	TAAR1 antag 71 (no result: CHO parental Ca, OX1R antag-1, OX1R antag-2) | TAAR1 nonsel count 38 | TAAR1 ant conf 51 | Ga16 nonsel ag inactive | TAAR1 ag count inactive
O=C(Nc1cccc(-c2nnc(-c3ccccc3)o2)c1)c1ccco1	TAAR1 antag 49.8 | TAAR1 nonsel count 29.4 | TAAR1 ant conf inactive | Ga16 nonsel ag inactive | TAAR1 ag count inactive
CCOc1ccc(NC(=O)CN(C)C(=O)c2c(C)nn(-c3ccc(F)cc3)c2Cl)cc1OCC	none
CCOC(=O)c1ccccc1NC(=O)COC(=O)c1cc([N+](=O)[O-])ccc1N1CCOCC1	TAAR1 antag 58.8 | TAAR1 nonsel count 26.5 | TAAR1 ant conf inactive | Ga16 nonsel ag inactive | TAAR1 ag count inactive
COc1ccc(C(=O)COC(=O)C(CCCCN2C(=O)C3C4C=CC(C4)C3C2=O)N2C(=O)C3C4C=CC(C4)C3C2=O)cc1 (stereo unspecified)	TAAR1 antag 58.8 | TAAR1 nonsel count 33.0 | TAAR1 ant conf 50.6 | Ga16 nonsel ag inactive | TAAR1 ag count inactive
CCOC(=O)C1=C(COC(=O)/C=C/c2cccc(Br)c2)NC(=O)NC1C (stereo unspecified)	TAAR1 antag 58.5 | TAAR1 nonsel count inactive | TAAR1 ant conf inactive | Ga16 nonsel ag inactive | TAAR1 ag count inactive
Cc1ccc(NC(=O)C2(C)CCN2Cc2cccc3c2OCO3)cc1O (stereo unspecified)	none (no result: CHO parental Ca, OX1R antag-1, OX1R antag-2)
Clc1ccccc1-c1cc2nc(NCc3ccco3)ccn2n1	none (no result: CHO parental Ca, OX1R antag-1, OX1R antag-2)
CCc1ccc(/C=C2/Sc3ccccc3N(CC(=O)NCCCOC)C2=O)cc1	none (no result: TAAR1 ag, TAAR1 antag)
COc1ccccc1OCC(=O)Nc1cccc(-c2nc3ccccc3o2)c1	TAAR1 antag 65.6 | TAAR1 nonsel count 33.4 | TAAR1 ant conf inactive | Ga16 nonsel ag inactive | TAAR1 ag count inactive
C[C@@H](NC(=O)[C@@H]1CCCN1C(=O)[C@@H]1CCCN1C(=O)c1ccc(Cl)cc1)c1ccccc1	none (no result: CHO parental Ca, OX1R antag-1, OX1R antag-2)
O=C(CSc1ccccc1C(=O)O)NC1CCCCCC1	none
Cc1cnc(C)c(Nc2nc(C(N)Cc3ccc(Cl)cc3)cs2)n1 (stereo unspecified)	none (no result: CHO parental Ca, OX1R antag-1, OX1R antag-2)
COc1ccc2cc(/C=C3\SC(=S)NC3=O)c(N3CCOCC3)nc2c1	OX1R antag-1 73.8, TAAR1 antag 52.6 | TAAR1 nonsel count 36.1 | TAAR1 ant conf inactive | Ga16 nonsel ag inactive | TAAR1 ag count inactive
COc1ccc(C(C(=O)NCC2CCCO2)N(Cc2cccs2)C(=O)c2snc(C(N)=O)c2N)cc1OC (stereo unspecified)	TAAR1 antag 54.6 | TAAR1 nonsel count 24.9 | TAAR1 ant conf inactive | Ga16 nonsel ag inactive | TAAR1 ag count inactive
CC(C)(C)OC(=O)N1C[C@@]23C[C@H](c4cccc(F)c4)[C@@H](C[C@@H]2S1(=O)=O)O3	none (no result: CHO parental Ca, OX1R antag-1, OX1R antag-2)
CC(C)(C)OC(=O)NCc1ccc(CNC(=O)c2[nH]cnc2C(=O)Nc2ccccc2F)cc1	TAAR1 antag 71.0 (no result: CHO parental Ca, OX1R antag-1, OX1R antag-2) | TAAR1 nonsel count 42.1 | TAAR1 ant conf inactive | Ga16 nonsel ag inactive | TAAR1 ag count inactive
COC(=O)c1ccc(NC(=O)CSc2nnnn2C2CCCCC2)cc1	TAAR1 antag 64.5 | TAAR1 nonsel count inactive | TAAR1 ant conf inactive | Ga16 nonsel ag inactive | TAAR1 ag count inactive
COC(=O)C1CCN(C(=O)COC(=O)c2cc(-c3cccs3)nn2-c2ccccc2)CC1	none
O=C(NCc1ccccc1)C(c1ccccc1)n1c(C2CC2)nc2ccccc21 (stereo unspecified)	none (no result: CHO parental Ca, OX1R antag-1, OX1R antag-2)
O=C(NCc1ccc2c(c1)OCO2)C1CCC(CNS(=O)(=O)c2ccc(Cl)cc2)CC1 (stereo unspecified)	TAAR1 antag 49.4 | TAAR1 nonsel count inactive | TAAR1 ant conf inactive | Ga16 nonsel ag inactive | TAAR1 ag count inactive
COc1cc(OC)cc(OC(=O)C2CCN(C(=O)c3ccc(Cl)cc3)CC2)c1	none
CCC1(c2ccc(F)cc2)NC(=O)N(CC(=O)N2c3ccccc3NC(=O)CC2C)C1=O (stereo unspecified)	none
O=C(Nc1ccc(F)cc1)c1nc(S(=O)(=O)Cc2ccccc2)ncc1Cl	none
O=C(Nc1ccc2c(c1)CCCN2C(=O)c1ccccc1)c1ccccc1Br	TAAR1 antag 66 | TAAR1 nonsel count 31 | TAAR1 ant conf inactive | Ga16 nonsel ag inactive | TAAR1 ag count inactive
C=CCCCCCCCCC(=O)Nc1ncccn1	none
COc1ccc(CNC(=O)c2cc(C3CC3)nc3c2cnn3C(C)C)cc1	TAAR1 antag 50 | TAAR1 nonsel count inactive | TAAR1 ant conf inactive | Ga16 nonsel ag inactive | TAAR1 ag count inactive

Source: PubChem
